This note sets out measurements from ChEMBL document CHEMBL4371052, “Diarylcarbonates are a new class of deubiquitinating enzyme inhibitor” (Bioorg Med Chem Lett, 2019).

Holding throughout (assay type): subcellular
What all share (conditions): Lysate

For experiment [1], the target named is T1, Ubiquitin carboxyl-terminal hydrolase 19 (Homo sapiens) (UniProt O94966).
T1 sequence (whole entry): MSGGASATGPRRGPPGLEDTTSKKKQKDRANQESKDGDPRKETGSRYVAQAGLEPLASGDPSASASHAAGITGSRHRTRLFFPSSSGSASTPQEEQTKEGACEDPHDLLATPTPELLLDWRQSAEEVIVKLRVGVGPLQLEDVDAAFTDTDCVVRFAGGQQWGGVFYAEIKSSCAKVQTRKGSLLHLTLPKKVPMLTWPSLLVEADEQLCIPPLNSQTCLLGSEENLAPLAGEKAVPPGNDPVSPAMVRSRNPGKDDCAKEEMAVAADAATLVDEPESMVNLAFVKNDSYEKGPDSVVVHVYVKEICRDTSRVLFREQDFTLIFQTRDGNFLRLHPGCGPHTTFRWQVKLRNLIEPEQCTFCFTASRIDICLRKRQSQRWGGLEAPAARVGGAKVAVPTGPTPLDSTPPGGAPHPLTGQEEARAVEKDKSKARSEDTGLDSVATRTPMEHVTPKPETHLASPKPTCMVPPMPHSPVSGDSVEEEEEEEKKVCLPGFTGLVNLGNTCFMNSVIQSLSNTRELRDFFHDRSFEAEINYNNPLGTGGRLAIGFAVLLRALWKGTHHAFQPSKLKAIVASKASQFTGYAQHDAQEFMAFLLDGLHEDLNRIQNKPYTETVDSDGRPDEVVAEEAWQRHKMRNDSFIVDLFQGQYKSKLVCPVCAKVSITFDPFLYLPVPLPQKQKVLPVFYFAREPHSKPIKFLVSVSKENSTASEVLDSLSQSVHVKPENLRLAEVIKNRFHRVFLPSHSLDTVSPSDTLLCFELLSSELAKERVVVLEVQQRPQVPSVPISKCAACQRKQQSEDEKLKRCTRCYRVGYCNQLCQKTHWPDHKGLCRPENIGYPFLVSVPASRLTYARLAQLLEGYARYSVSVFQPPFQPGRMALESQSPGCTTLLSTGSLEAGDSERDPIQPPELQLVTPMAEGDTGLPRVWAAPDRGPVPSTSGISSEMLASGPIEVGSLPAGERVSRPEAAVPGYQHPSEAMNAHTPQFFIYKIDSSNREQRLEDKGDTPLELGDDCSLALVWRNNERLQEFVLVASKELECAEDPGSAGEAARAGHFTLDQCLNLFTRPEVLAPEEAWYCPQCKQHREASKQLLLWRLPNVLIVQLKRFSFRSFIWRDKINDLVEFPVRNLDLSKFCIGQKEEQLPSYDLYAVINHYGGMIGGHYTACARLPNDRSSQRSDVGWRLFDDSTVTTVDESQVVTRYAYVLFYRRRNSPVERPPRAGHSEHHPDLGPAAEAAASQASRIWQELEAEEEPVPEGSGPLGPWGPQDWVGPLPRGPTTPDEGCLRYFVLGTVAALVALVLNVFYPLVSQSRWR
As to the kind of experiment: Inhibition of USP19 in HEK293T cell lysates at 25 uM using HA-tagged vinyl-sulfone as substrate measured after 2 to 30 mins by Western blot analysis. The essentials: (§1)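 HEK 293T lysate (1.5 mg/ml) given compound (25 μM) or DMSO at the same time as HA-Ub-VS (1.5 μM). Aliquots withdrawn over time were run on SDS-PAGE and immunoblotted for HA.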

Experiment [2] concerns the target T2, Ubiquitin carboxyl-terminal hydrolase 8 (Homo sapiens) (UniProt P40818).
T2 sequence (whole entry): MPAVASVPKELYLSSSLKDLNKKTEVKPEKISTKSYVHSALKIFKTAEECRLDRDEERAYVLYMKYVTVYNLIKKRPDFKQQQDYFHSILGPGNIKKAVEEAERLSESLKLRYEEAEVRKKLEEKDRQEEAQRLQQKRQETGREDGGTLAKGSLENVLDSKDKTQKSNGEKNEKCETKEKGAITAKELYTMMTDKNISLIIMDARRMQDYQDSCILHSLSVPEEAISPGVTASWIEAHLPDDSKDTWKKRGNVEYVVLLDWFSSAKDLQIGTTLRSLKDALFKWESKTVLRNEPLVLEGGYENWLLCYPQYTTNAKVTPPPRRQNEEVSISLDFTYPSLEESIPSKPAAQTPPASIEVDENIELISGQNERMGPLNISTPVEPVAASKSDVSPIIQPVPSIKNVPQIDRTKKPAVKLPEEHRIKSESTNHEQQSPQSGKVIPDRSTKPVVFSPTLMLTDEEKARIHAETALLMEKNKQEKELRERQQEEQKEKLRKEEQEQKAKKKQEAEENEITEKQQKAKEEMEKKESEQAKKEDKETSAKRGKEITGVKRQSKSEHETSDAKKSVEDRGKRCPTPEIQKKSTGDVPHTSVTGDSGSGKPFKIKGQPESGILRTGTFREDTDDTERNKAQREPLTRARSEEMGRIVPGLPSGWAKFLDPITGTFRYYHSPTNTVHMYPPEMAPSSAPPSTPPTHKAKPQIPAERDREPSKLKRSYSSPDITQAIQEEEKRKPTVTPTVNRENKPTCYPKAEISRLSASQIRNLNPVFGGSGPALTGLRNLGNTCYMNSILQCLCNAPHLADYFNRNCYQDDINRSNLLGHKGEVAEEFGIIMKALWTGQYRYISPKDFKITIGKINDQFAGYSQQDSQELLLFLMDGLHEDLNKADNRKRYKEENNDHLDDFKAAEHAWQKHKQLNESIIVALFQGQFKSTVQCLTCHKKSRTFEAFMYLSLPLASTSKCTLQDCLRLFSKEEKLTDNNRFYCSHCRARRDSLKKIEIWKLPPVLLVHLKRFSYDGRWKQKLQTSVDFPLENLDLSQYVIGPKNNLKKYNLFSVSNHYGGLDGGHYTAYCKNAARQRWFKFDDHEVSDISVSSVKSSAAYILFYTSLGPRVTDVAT
Description: Inhibition of USP8 in HEK293T cell lysates assessed as enzyme recovery at 250 uM using HA-tagged vinyl-sulfone as substrate preincubated for 40 mins followed by 10-fold dilution and subsequent substrate addition measured up to 2 hrs by Western blot analysis.

The target in experiment [3] is Ubiquitin carboxyl-terminal hydrolase isozyme L1 (Homo sapiens) (UniProt P09936). Description: Inhibition of UCHL1 in HEK293T cell lysates at 25 uM using HA-tagged vinyl-sulfone as substrate preincubated for 19 to 60 mins followed by substrate addition and measured after 19 to 25 mins by Western blot analysis.
Ubiquitin carboxyl-terminal hydrolase isozyme L1 (Homo sapiens), sequence (P09936 whole entry, looked up): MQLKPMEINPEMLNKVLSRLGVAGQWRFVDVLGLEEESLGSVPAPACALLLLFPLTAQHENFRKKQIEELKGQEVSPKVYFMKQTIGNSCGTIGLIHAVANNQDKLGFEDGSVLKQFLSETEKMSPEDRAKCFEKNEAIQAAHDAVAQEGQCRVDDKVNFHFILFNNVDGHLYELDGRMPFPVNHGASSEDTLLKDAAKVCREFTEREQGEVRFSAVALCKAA
Experiment [4] shares this target. As to the kind of experiment: Inhibition of UCHL1 in HEK293T cell lysates assessed as enzyme recovery at 250 uM using HA-tagged vinyl-sulfone as substrate […] followed by 10-fold dilution and subsequent substrate addition measured within 15 mins by Western blot analysis.
Experiment [5] concerns the target Ubiquitin carboxyl-terminal hydrolase isozyme L5 (Homo sapiens) (UniProt Q9Y5K5). Description: Inhibition of UCHL5 in HEK293T cell lysates at 25 uM using HA-tagged vinyl-sulfone as substrate measured after 2 to 30 mins by Western blot analysis. In a few lines:
as §1

Active and inactive are the calls of the source. The calls are words filed in the database; no cut-off is given here.

Ubiquitin carboxyl-terminal hydrolase isozyme L5 (Homo sapiens), sequence (Q9Y5K5 whole entry): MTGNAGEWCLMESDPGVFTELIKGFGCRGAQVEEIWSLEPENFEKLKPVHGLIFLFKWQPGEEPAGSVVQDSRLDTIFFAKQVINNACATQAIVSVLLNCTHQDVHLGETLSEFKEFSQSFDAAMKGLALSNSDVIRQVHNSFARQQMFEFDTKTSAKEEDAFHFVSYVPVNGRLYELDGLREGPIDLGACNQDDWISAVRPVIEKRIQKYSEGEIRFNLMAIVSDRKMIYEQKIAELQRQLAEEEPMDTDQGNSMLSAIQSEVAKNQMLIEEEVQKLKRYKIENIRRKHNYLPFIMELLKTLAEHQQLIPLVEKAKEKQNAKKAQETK

Regarding `NCc1ccc(OC(=O)Oc2ccc3ccccc3c2)cc1`, the inhibition result in experiment [1], in experiment [2], in experiment [3] and in experiment [5] was “inactive” throughout. In experiment [4], the inhibition entry is “Active”.
